From paper PMC11904594 (Current Research in Microbial Sciences, 2025)
Converted amounts (≈) assume the structure as drawn.

Experiments:
[1] = test system: 11 bacterial strains (S. aureus, P. aeruginosa, A. baumannii, K. pneumoniae, E. coli); experiment: Antimicrobial activity screening, summary over groups of strains; type: cell-based; conditions: 50 µg/ml screen
[2] = test system: S. aureus ATCC 29,213; experiment: MIC, broth microdilution; type: cell-based, Staphylococcus aureus; conditions: MHB II, 10^6 CFU/ml, 37 °C, 24 h, triplicate
Summary of the method: (§1)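 Broth microdilution per CLSI. Strains were freshly plated on LB agar from glycerol stocks; the colistin-resistant lpxD mutant was plated on LB with 10 µg/ml colistin. Inoculum was 10^6 CFU/ml in Mueller Hinton broth II with two-fold dilutions of test compound from 100 to 0.10 µg/ml, incubated at 37 °C for 24 h. MIC was the lowest concentration with no growth.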

[3] = test system: S. aureus MRSA USA 300; experiment: MIC, broth microdilution; type: cell-based, Staphylococcus aureus; conditions: MHB II, 10^6 CFU/ml, 37 °C, 24 h, triplicate
Summary of the method: as §1

[4] = test system: P. aeruginosa ATCC 27,853; experiment: MIC, broth microdilution; type: cell-based, Pseudomonas aeruginosa; conditions: MHB II, 10^6 CFU/ml, 37 °C, 24 h, triplicate
Summary of the method: as §1

[5] = test system: P. aeruginosa (ST175–1); experiment: MIC, broth microdilution; type: cell-based, Pseudomonas aeruginosa; conditions: MHB II, 10^6 CFU/ml, 37 °C, 24 h, triplicate
Summary of the method: as §1

[6] = test system: A. baumannii ATCC 19,606; experiment: MIC, broth microdilution; type: cell-based, Acinetobacter baumannii; conditions: MHB II, 10^6 CFU/ml, 37 °C, 24 h, triplicate
Summary of the method: as §1

[7] = test system: A. baumannii IB010; experiment: MIC, broth microdilution; type: cell-based, Acinetobacter baumannii; conditions: MHB II, 10^6 CFU/ml, 37 °C, 24 h, triplicate
Summary of the method: as §1

[8] = test system: A. baumannii Ab-1; experiment: MIC, broth microdilution; type: cell-based, Acinetobacter baumannii; conditions: MHB II, 10^6 CFU/ml, 37 °C, 24 h, triplicate
Summary of the method: as §1

[9] = test system: K. pneumoniae ATCC 43,816; experiment: MIC, broth microdilution; type: cell-based, Klebsiella pneumoniae; conditions: MHB II, 10^6 CFU/ml, 37 °C, 24 h, triplicate
Summary of the method: as §1

[10] = test system: K. pneumoniae CG258; experiment: MIC, broth microdilution; type: cell-based, Klebsiella pneumoniae; conditions: MHB II, 10^6 CFU/ml, 37 °C, 24 h, triplicate
Summary of the method: as §1

[11] = test system: E. coli ATCC 25,922; experiment: MIC, broth microdilution; type: cell-based, Escherichia coli; conditions: MHB II, 10^6 CFU/ml, 37 °C, 24 h, triplicate
Summary of the method: as §1

[12] = test system: E. coli ESBL 1057.1; experiment: MIC, broth microdilution; type: cell-based, Escherichia coli; conditions: MHB II, 10^6 CFU/ml, 37 °C, 24 h, triplicate
Summary of the method: as §1

[13] = test system: S. aureus ATCC 29,213; experiment: Minimum bactericidal concentration; type: cell-based, Staphylococcus aureus; conditions: lowest concentration reducing at least 99.9 % of growth, plated on LB, 37 °C, 24 h, triplicate
[14] = test system: S. aureus MRSA USA 300; experiment: Minimum bactericidal concentration; type: cell-based, Staphylococcus aureus; conditions: lowest concentration reducing at least 99.9 % of growth, plated on LB, 37 °C, 24 h, triplicate
[15] = test system: P. aeruginosa ATCC 27,853; experiment: Minimum bactericidal concentration; type: cell-based, Pseudomonas aeruginosa; conditions: lowest concentration reducing at least 99.9 % of growth, plated on LB, 37 °C, 24 h, triplicate
[16] = test system: P. aeruginosa (ST175–1); experiment: Minimum bactericidal concentration; type: cell-based, Pseudomonas aeruginosa; conditions: lowest concentration reducing at least 99.9 % of growth, plated on LB, 37 °C, 24 h, triplicate
[17] = test system: A. baumannii ATCC 19,606; experiment: Minimum bactericidal concentration; type: cell-based, Acinetobacter baumannii; conditions: lowest concentration reducing at least 99.9 % of growth, plated on LB, 37 °C, 24 h, triplicate
[18] = test system: A. baumannii IB010; experiment: Minimum bactericidal concentration; type: cell-based, Acinetobacter baumannii; conditions: lowest concentration reducing at least 99.9 % of growth, plated on LB, 37 °C, 24 h, triplicate
[19] = test system: A. baumannii Ab-1; experiment: Minimum bactericidal concentration; type: cell-based, Acinetobacter baumannii; conditions: lowest concentration reducing at least 99.9 % of growth, plated on LB, 37 °C, 24 h, triplicate
[20] = test system: K. pneumoniae ATCC 43,816; experiment: Minimum bactericidal concentration; type: cell-based, Klebsiella pneumoniae; conditions: lowest concentration reducing at least 99.9 % of growth, plated on LB, 37 °C, 24 h, triplicate
[21] = test system: K. pneumoniae CG258; experiment: Minimum bactericidal concentration; type: cell-based, Klebsiella pneumoniae; conditions: lowest concentration reducing at least 99.9 % of growth, plated on LB, 37 °C, 24 h, triplicate
[22] = test system: E. coli ATCC 25,922; experiment: Minimum bactericidal concentration; type: cell-based, Escherichia coli; conditions: lowest concentration reducing at least 99.9 % of growth, plated on LB, 37 °C, 24 h, triplicate
[23] = test system: E. coli ESBL 1057.1; experiment: Minimum bactericidal concentration; type: cell-based, Escherichia coli; conditions: lowest concentration reducing at least 99.9 % of growth, plated on LB, 37 °C, 24 h, triplicate
[24] = test system: 11 bacterial strains; experiment: MBC, summary over all strains; type: cell-based; conditions: highest value over all strains, converted to molar
Summary of the method: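 The no-peptide growth well, serially diluted and plated, served as reference. Percent growth was calculated from CFU counts; MBC was the lowest concentration giving ≥99.9 % reduction (CLSI). Triplicate.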

[25] = test system: K. pneumoniae CG258; experiment: Time-kill assay; type: cell-based, Klebsiella pneumoniae; conditions: peptide at 2× MIC, 24 h
Summary of the method: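 Broth without compound was the growth control. Samples taken at 0, 3, 6 and 24 h were diluted and plated on MH II agar for CFU counts. Each curve was run at least in duplicate.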

[26] = test system: P. aeruginosa ST175–1; experiment: Inhibition of biofilm formation; type: cell-based, Pseudomonas aeruginosa; conditions: ¼ MIC
Summary of the method: (§2)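 Medium was discarded, wells washed with PBS, and biofilm stained with 1 % crystal violet for 15 min at room temperature. After two PBS washes, stain was eluted in 70 % ethanol and read at 595 nm. SBF = (OD595 − OD595 […])/OD600: weak ≤0.5, moderate 0.5–1, strong >1. Triplicate; Kruskal-Wallis with Dunn's test.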

[27] = test system: A. baumannii ATCC 19,606; experiment: Inhibition of biofilm formation; type: cell-based, Acinetobacter baumannii; conditions: ¼ MIC
Summary of the method: as §2

[28] = test system: A. baumannii Ab-1; experiment: Inhibition of biofilm formation; type: cell-based, Acinetobacter baumannii; conditions: ¼ MIC
Summary of the method: as §2

[29] = test system: K. pneumoniae ATCC 43,816; experiment: Inhibition of biofilm formation; type: cell-based, Klebsiella pneumoniae; conditions: ¼ MIC
Summary of the method: as §2

[30] = test system: K. pneumoniae CG258; experiment: Inhibition of biofilm formation; type: cell-based, Klebsiella pneumoniae; conditions: ¼ MIC
Summary of the method: as §2

[31] = Stability in human serum; type: in vitro ADME; conditions: 25 % (v/v)
Summary of the method: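 Test compound was added to RPMI with human serum pre-equilibrated at 37 °C, giving 333.33 µM final compound and 25 % (v/v) final serum. Mixtures were stirred at 37 °C for 10, 30, 45 or 60 min. Proteins were precipitated with 96 % ethanol, cooled at 4 °C for 15 min and spun at 14,000 g. Supernatants were run on C18 RP-HPLC (TFA/CH3CN gradient, 220 nm); degradation was taken from loss of native peak area. Duplicate.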

[32] = test system: Galleria mellonella larvae; experiment: In vivo toxicity in Galleria mellonella larvae; conditions: G. mellonella larvae, 50 µg/larvae (10 μl of 5 mg/ml), 30 °C, N=10 per group
Summary of the method: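 Sixth-instar Galleria mellonella larvae (200–300 mg) were held in sawdust at 4 °C until use. Groups of ten were injected with 10 μl of test compound, colistin or 0.9 % NaCl saline control into the second rear proleg, then kept at 30 °C.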

For CC[C@H](C)[C@H](NC(=O)[C@H](CCCCN)NC(=O)[C@H](CCCCN)NC(=O)[C@@H](Cc1ccccc1)NC(=O)[C@H](CC(C)C)NC(=O)[C@H](CCCCN)NC(=O)[C@@H](N)CCCCN)C(=O)N[C@@H](CC(C)C)C(=O)N[C@@H](CCCCN)C(=O)N[C@@H](Cc1ccc(O)cc1)C(=O)N[C@@H](CC(C)C)C(N)=O [BP143], the “growth inhibition for all Gram-negative strains tested” value [1] was ≥ 83%.
CC[C@H](C)[C@H](NC(=O)[C@H](CCCCN)NC(=O)[C@H](CCCCN)NC(=O)[C@H](Cc1ccccc1)NC(=O)[C@H](CC(C)C)NC(=O)[C@@H](CCCCN)NC(=O)[C@@H](N)CCCCN)C(=O)N[C@@H](CC(C)C)C(=O)N[C@@H](CCCCN)C(=O)N[C@@H](Cc1ccc(O)cc1)C(=O)N[C@@H](CC(C)C)C(N)=O [BP145] showed an MIC [2] of 50 µg/mL (≈ 35.2 µM), an MIC [3] of 50 µg/mL (≈ 35.2 µM) and an MIC [4] of 50 µg/mL (≈ 35.2 µM). The MIC [5] was 50 µg/mL (≈ 35.2 µM), the MIC [6] was 6.25 µg/mL (≈ 4.4 µM) and the MIC [7] was 25 µg/mL (≈ 17.6 µM). For the same molecule, the MIC [8] was 12.5 µg/mL (≈ 8.8 µM), the MIC [9] was 25 µg/mL (≈ 17.6 µM) and the MIC [10] was 12.5 µg/mL (≈ 8.8 µM). The MIC [11] was 6.25 µg/mL (≈ 4.4 µM), the MIC [12] was 12.5 µg/mL (≈ 8.8 µM) and the MBC [13] was 50 µg/mL (≈ 35.2 µM). For the same molecule, the MBC [14] was 50 µg/mL (≈ 35.2 µM), the MBC [15] was 50 µg/mL (≈ 35.2 µM) and the MBC [16] was 50 µg/mL (≈ 35.2 µM). The MBC [17] was 12.5 µg/mL (≈ 8.8 µM), the MBC [18] was 25 µg/mL (≈ 17.6 µM) and the MBC [19] was 12.5 µg/mL (≈ 8.8 µM). It also gave an MBC [20] of 25 µg/mL (≈ 17.6 µM), an MBC [21] of 12.5 µg/mL (≈ 8.8 µM) and an MBC [22] of 6.25 µg/mL (≈ 4.4 µM). For the same molecule, the MBC [23] was 12.5 µg/mL (≈ 8.8 µM), the “growth inhibition of all the strains” value ([1]; all strains, Gram-negative and Gram-positive) was “≈ 90%” and the “highest MBC observed” value [24] was 35 µM. The “bactericidal activity in time-kill assay” value [25] was “bactericidal”, the “SBF index compared to BP607” value [26] was “reduced SBF indices compared to BP607” and the “SBF index compared to BP607” value [27] was “reduced SBF indices compared to BP607”. For the same molecule, the “SBF index compared to BP607” value [28] was “reduced SBF indices compared to BP607”, the “SBF index compared to BP607” value [29] was “reduced SBF indices compared to BP607” and the biofilm formation [30] was “inhibited biofilm formation”. The remaining at 1 h, 333.33 µM [31] was 35% and the “survival after 24h” value [32] was 70%.
